Assay results as given in ChEMBL document CHEMBL3813618, “Polyhalogenated Indoles from the Red Alga Rhodophyllis membranacea: The First Isolation of Bromo-Chloro-Iodo Secondary Metabolites” (J Nat Prod, 2016).

How the values were obtained:
Saccharomyces cerevisiae = test: Antifungal activity against Saccharomyces cerevisiae BY4741 assessed as growth inhibition; format: functional
Summary of the method: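 Wild-type strain BY4741 grown in liquid synthetic complete medium with compound; cell density read at A600. Concentration giving 50% growth inhibition determined relative to untreated controls.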

[1] = Cytotoxicity against human HL60 cells assessed as cell growth inhibition after 48 hrs by MTT assay; format: functional, cell-based; details: HL-60, 48 h
Summary of the method: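 Cell proliferation MTT assay, 48 h exposure of HL-60 promyelocytic leukemia cells to compound at various concentrations; dose-response generated relative to untreated HL-60 control cells. n = 1 or 2 independent experiments, duplicate wells per experiment.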

Row | Structure (SMILES) | IC50 (Saccharomyces cerevisiae) [µM] | IC50 [1] [µM]
1 | O=C1Nc2cccc(Cl)c2C1=O | > 61 | 
2 | Clc1[nH]c2c(Br)c(I)ccc2c1Cl | 39 | 49
3 | Clc1[nH]c2c(Br)ccc(Br)c2c1Cl | 23 | 28
4 | Brc1ccc2c(Br)c(Br)[nH]c2c1Br | 69 | 38
5 | Clc1[nH]c2c(Br)c(Br)ccc2c1Cl | 63 | 61
6 | Clc1c(Br)[nH]c2c(Br)c(Br)ccc12 | > 83 | 78
7 | CC(=O)CC1(O)C(=O)Nc2cccc(Cl)c21 (stereo not drawn) | > 49 | 61
